Measured values from different studies.
Lines come from different studies, so protocols differ.
LNPEP: Leucyl-cystinyl aminopeptidase (LNPEP, Homo sapiens, UniProt Q9UIQ6)
MMP13: Collagenase 3 (MMP13, Homo sapiens, UniProt P45452)
Cruzipain: Cruzipain (Trypanosoma cruzi, UniProt P25779)
CHRM1: Muscarinic acetylcholine receptor M1 (CHRM1, Homo sapiens, UniProt P11229)
SLCO1B1: Solute carrier organic anion transporter family member 1B1 (SLCO1B1, Homo sapiens, UniProt Q9Y6L6)
F12: Coagulation factor XII (F12, Homo sapiens, UniProt P00748)
JAK1: Tyrosine-protein kinase JAK1 (JAK1, Homo sapiens, UniProt P23458)
PBRM1 bromodomain: Protein polybromo-1, bromodomain (PBRM1, Homo sapiens, UniProt Q86U86)

Structure (SMILES)	target	assay	system	setting	IC50
O=S(=O)(Nc1cccc(-c2nnn[nH]2)c1)c1ccc(Cl)c(Cl)c1Cl	LNPEP	enzyme activity, inhibitor, fluorescence			1.2 µM
NC(=O)c1ccc[n+]([C@@H]2O[C@H](COP(=O)([O-])OP(=O)(O)OC[C@H]3O[C@@H](n4cnc5c(N)ncnc54)[C@H](O)[C@@H]3O)[C@@H](O)[C@H]2O)c1	Protein mono-ADP-ribosyltransferase PARP8 (Homo sapiens, UniProt Q8N3A8)	enzyme activity, inhibitor			377 µM
Cn1nc(C(=O)NCc2ccc(C(=O)O)cc2)cc1-c1ccc2[nH]c(-c3ccncc3)cc2c1	MMP13	enzyme activity, inhibitor, FRET			0.00092 µM
O=S(=O)(Nc1cccc(-c2nnn[nH]2)c1)c1cc(C(F)(F)F)ccc1C(F)(F)F	LNPEP	enzyme activity, inhibitor, fluorescence			0.8 µM
Cn1nc(C(=O)NCc2ccc(C(=O)O)cc2)cc1-c1ccc2[nH]c(-c3cccnc3)cc2c1	MMP13	enzyme activity, inhibitor, FRET			0.0058 µM
O=C(CNC(=O)c1ccccc1)OC(C(=O)Nc1cc(C(F)(F)F)ccc1Cl)c1ccccc1 (stereo not drawn)	Cruzipain	enzyme activity, inhibitor			7 µM
C[N+]1(C)CCC(OC(=O)C(c2ccccc2)c2ccccc2)CC1	CHRM1	ligand displacement, radioligand			0.00527 µM
O=S(=O)(Nc1cccc(-c2nnn[nH]2)c1)c1cc(Br)c(Cl)s1	LNPEP	enzyme activity, inhibitor, fluorescence			1.1 µM
Cc1noc(-c2cc3cc(-c4nc(C(=O)NCc5ccccn5)[nH]c4C)ccc3[nH]2)n1	MMP13	enzyme activity, inhibitor, FRET			0.0031 µM
O=S(=O)(Nc1cccc(-c2nnn[nH]2)c1)c1scc2ccccc12	LNPEP	enzyme activity, inhibitor, fluorescence			10.9 µM
C[C@]12CC[C@@H]3c4ccc(OS(=O)(=O)O)cc4CC[C@H]3[C@@H]1CCC2=O	SLCO1B1	transporter uptake, inhibitor, fluorescence	CHO	30 min, pH 7.4	0.06 µM
O=S(=O)(Nc1cccc(-c2nnn[nH]2)c1)c1ccc(F)c(F)c1	LNPEP	enzyme activity, inhibitor, fluorescence			12.1 µM
COC(=O)c1nc(N)n(C(=O)c2ccc(C(C)(C)C)cc2)n1	F12	enzyme activity, inhibitor, absorbance			~0.11 µM
Cc1ccc(C(C)C)c(O)c1	gbr-2 (Haemonchus contortus, UniProt O46124)	ion current, antagonist, two-electrode voltage clamp		oocytes	1200 µM
Cn1ccc2ccc(S(=O)(=O)Nc3cccc(-c4nnn[nH]4)c3)cc21	LNPEP	enzyme activity, inhibitor, fluorescence			12.7 µM
CCn1ncc2c1-c1cnc(N)c(c1)O[C@H](C)c1cc(F)ccc1-c1nn(C)nc1C2	Insulin receptor (INSR, Homo sapiens, UniProt P06213)	enzyme activity, inhibitor, radiometric			1.14 µM
CCC1CN(C(=O)NCC(F)(F)F)CC1c1nc(N)nc2[nH]ccc12 (stereo not drawn)	JAK1	enzyme activity, inhibitor, ADP detection			9.6 µM
COc1ccc2c(Oc3ccc4c(C(=O)Nc5ccccc5N)cccc4c3)ccnc2c1	JAK1	enzyme activity, inhibitor			> 0.5 µM
CC[C@@H](C(=O)Nc1ccc(C(N)=O)c(F)c1)n1cc(OC)c(-c2cc(Cl)ccc2-n2cc(C(F)(F)F)nn2)cc1=O	F12	enzyme activity, inhibitor			> 2 µM
Cc1ncsc1-c1ccc(CNC(=O)[C@@H]2C[C@@H](O)CN2C(=O)[C@@H](NC(=O)C2(F)CC2)C(C)(C)C)c(OCCOc2ccc(CN3CCN(c4cc(-c5ccccc5O)nnc4N)CC3)cc2)c1	PBRM1 bromodomain	cell-free assay, TR-FRET			0.504 µM
CN1CCN(c2ccc(Nc3ncc4cc(C#N)c(=O)n(C5CCCC5)c4n3)cc2)CC1	Calcium/calmodulin-dependent protein kinase type II subunit gamma (CAMK2G, Homo sapiens, UniProt Q13555)	enzyme activity, inhibitor			3.87 µM
CCn1c(-c2nc3ccc(C(=O)N4CCCC(N)C4)cc3n2C)cc2ccccc21 (stereo not drawn)	CHRM1	calcium signal, antagonist, fluorescence			> 15.8 µM
Cc1ncsc1-c1ccc(CNC(=O)[C@@H]2C[C@@H](O)CN2C(=O)[C@@H](NC(=O)C2(F)CC2)C(C)(C)C)c(OCCOCCOCCN2CCN(c3cc(-c4ccccc4O)nnc3N)CC2)c1	PBRM1 bromodomain	cell-free assay, TR-FRET			1.5 µM

Structure (SMILES)	target	assay	system	setting	IC50
O=S(=O)(Nc1cccc(-c2nnn[nH]2)c1)c1ccc(Br)cc1F	LNPEP	enzyme activity, inhibitor, fluorescence			5.5 µM
Cc1noc(-c2cc3cc(-c4nc(C(=O)NCc5ccccc5)[nH]c4C)ccc3[nH]2)n1	MMP13	enzyme activity, inhibitor, FRET			0.0023 µM
Oc1ccc(/C=C/c2cc(O)cc(O)c2)cc1	SLCO1B1	transporter uptake, inhibitor, fluorescence	CHO	30 min, pH 7.4	11.2 µM
CCCC[C@H](NC(=O)[C@H](C)c1c(C)[nH]c2ccc(O)cc12)c1ncc(-c2cc3ccccc3nc2OC)[nH]1	Histone deacetylase 11 (HDAC11, Homo sapiens, UniProt Q96DB2)	enzyme activity, inhibitor			0.1 µM
Cc1noc(-c2cc3cc(-c4nc(C(=O)NCc5ccc(=O)[nH]c5)[nH]c4C)ccc3[nH]2)n1	MMP13	enzyme activity, inhibitor, FRET			0.00033 µM
O=c1ccc2c(OCCCCOc3ccccc3)c3ccoc3c(O)c2o1	Potassium voltage-gated channel subfamily A member 3 (Kcna3, Mus musculus, UniProt P16390)	ion current, inhibitor, patch clamp			0.159 µM
Nc1ncnc2c1ncn2[C@@H]1O[C@H](CN(CC[C@H](N)C(=O)O)Cc2ccc3ccccc3c2)[C@@H](O)[C@H]1O	Histone-lysine N-methyltransferase NSD2 (NSD2, Homo sapiens, UniProt O96028)	enzyme activity, inhibitor			> 50 µM
C=CCOc1cccc2c1-c1c(c3c(n1C(C)C)CCCC3=O)C2=O	Casein kinase II subunit alpha' (CSNK2A2, Homo sapiens, UniProt P19784, C336S)	enzyme activity, inhibitor			0.273 µM
NCc1ccc(Nc2ncc(F)c(Nc3ccccc3)n2)cc1	Serine/threonine-protein kinase PAK 4 (PAK4, Homo sapiens, UniProt O96013)	enzyme activity, inhibitor		lysate	> 10 µM
CC(C)C(NC(=O)c1ccco1)C(=O)NCC(c1ccco1)N1CCCCC1 (stereo not drawn)	Cruzipain	enzyme activity, inhibitor			14 µM
Nc1ccccc1S(N)(=O)=O	SLCO1B1	transporter uptake, inhibitor, fluorescence	CHO	30 min, pH 7.4	> 100 µM
Cc1noc(-c2cc3cc(-c4nc(C(=O)NCc5cccnc5)[nH]c4C)ccc3[nH]2)n1	MMP13	enzyme activity, inhibitor, FRET			0.00064 µM
CC/C=C\C/C=C\C/C=C\C/C=C\C/C=C\CCCC(=O)O	DNA polymerase delta catalytic subunit (POLD1, Homo sapiens, UniProt P28340)	enzyme activity, inhibitor			39.2 µM
CCOc1ccc2c(-c3cc(C)nc(Nc4cc(OC)cc(C(F)(F)F)c4)n3)cnn2n1	Dual specificity protein kinase CLK2 (CLK2, Homo sapiens, UniProt P49760)	enzyme activity, inhibitor			> 10 µM
CCOC(=O)[C@H](CCc1ccccc1)N[C@@H](C)C(=O)N1[C@H](C(=O)O)C[C@@H]2CCC[C@@H]21	SLCO1B1	transporter uptake, inhibitor, fluorescence	CHO	30 min, pH 7.4	4 µM
Nc1ncc2c(n1)-c1c([nH]c3ccc(-c4ccc(F)cc4)cc13)CCC2	Dual serine/threonine and tyrosine protein kinase (DSTYK, Homo sapiens, UniProt Q6XUX3)	enzyme activity, inhibitor, radiometric			3.9 µM
CCOCc1nc(O)c(-c2nnc(Cc3ccc(Cl)cn3)o2)c(O)c1-c1c(OC)cccc1OC	5-hydroxytryptamine receptor 4 (HTR4, Homo sapiens, UniProt Q13639)	ligand displacement, radioligand			> 30 µM
Cc1cc(N2CCc3c(c(C)nn3CC34CCC(NC(=O)[C@@H]5COCCN5)(CC3)CC4)C2)c2cnn(C)c2n1	Toll-like receptor 7 (TLR7, Homo sapiens, UniProt Q9NYK1)	IL-6 release, inhibitor			0.0007 µM
CCOc1cc(CC(=O)N[C@@H](CC(C)C)c2ccccc2N2CCCCC2)ccc1C(=O)O	SLCO1B1	transporter uptake, inhibitor, fluorescence	CHO	30 min, pH 7.4	1.1 µM
Nc1nc(N)c2nc(CNc3cccc4ccccc34)cnc2n1	Cytochrome P450 3A4 (CYP3A4, Homo sapiens, UniProt P08684)	enzyme activity, inhibitor, luciferase			66.1 µM
Cc1cc(S(=O)(=O)Nc2cccc(-c3nnn[nH]3)c2)ccc1C(F)(F)F	LNPEP	enzyme activity, inhibitor, fluorescence			2.3 µM
O=C(COc1ccccc1Br)NCCc1nc2ccccc2[nH]1	Cruzipain	enzyme activity, inhibitor			0.4 µM
